For orientation: MIC50 means an inhibitory concentration at the 50% level, which refers to growth in some studies and to a panel of isolates in others. A low value points to greater potency. The MIC90 is the lowest concentration that inhibits either 90% of growth or 90% of the strains tested, depending on the study. Read a low MIC90 as greater potency.

For 16 compounds, Activity, MIC50 and MIC90 results are on record in ChEMBL document CHEMBL1145535, “Clonal diversity and resistance mechanisms in tetracycline-nonsusceptible Streptococcus pneumoniae isolates in Poland” (2007).

SMILES strings stand for the structures. Converted amounts (≈) assume the structure as drawn.

Common to all, as to format: functional
The test system of assay [1] is Streptococcus pneumoniae. Nature of the assay: Antimicrobial susceptibility of tetracycline-resistant Streptococcus pneumoniae from respiratory tract disease patient assessed as percent susceptible isolates. The method, boiled down: (§1)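 MICs determined for all tetracycline-resistant isolates by broth microdilution per CLSI recommendations. Agents tested included tetracycline, doxycycline, penicillin G, erythromycin and chloramphenicol. FDA breakpoints were applied to categorize tigecycline results.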

For assay [2], the system named is Streptococcus pneumoniae. Nature of the assay: Antimicrobial activity against Streptococcus pneumoniae ATCC 49619. The essentials:
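MICs determined by broth microdilution as recommended by CLSI. Agents tested included tetracycline, doxycycline, penicillin G, erythromycin and chloramphenicol. Tigecycline results were interpreted against FDA breakpoints.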

The test system of assay [3] is Streptococcus pneumoniae. Nature of the assay: Antimicrobial susceptibility of tetracycline-resistant Streptococcus pneumoniae from respiratory tract disease patient assessed as percent resistant isolates. The method, boiled down:
as §1

`O=C(N[C@H](CO)[C@H](O)c1ccc([N+](=O)[O-])cc1)C(Cl)Cl` [CHLORAMPHENICOL]: the Activity in the assay with Streptococcus pneumoniae [1] stood at 70.7%. For the same compound, in the assay on Streptococcus pneumoniae [2], the MIC50 is 4 µg/mL (≈ 12.4 µM) and the MIC90 was determined as 16 µg/mL (≈ 49.5 µM). Moreover, the Activity in the assay with Streptococcus pneumoniae [3] is reported as 39.2%.

Consider `CC(=O)NC[C@H]1CN(c2ccc(N3CCOCC3)c(F)c2)C(=O)O1` [LINEZOLID], for which the Activity with Streptococcus pneumoniae [1] is listed as 100%. Also, in the assay on Streptococcus pneumoniae [2], the MIC50 turned out to be 1 µg/mL (≈ 2.96 µM) and the MIC90 stood at 1 µg/mL (≈ 2.96 µM).

As to `CCC[C@@H]1C[C@@H](C(=O)N[C@@H]([C@H]2O[C@H](SC)[C@H](O)[C@@H](O)[C@H]2O)[C@H](C)Cl)N(C)C1` [CLINDAMYCIN], the results for the Activity with Streptococcus pneumoniae [1] and with Streptococcus pneumoniae [3] were 76.9% and 23.1%, respectively. The MIC50 against Streptococcus pneumoniae [2] was at most 0.03 µg/mL. In addition, the MIC90 in the assay on Streptococcus pneumoniae [2] is above 4 µg/mL.

Consider `CN(C)c1ccc(O)c2c1C[C@H]1C[C@H]3[C@H](N(C)C)C(O)=C(C(N)=O)C(=O)[C@@]3(O)C(O)=C1C2=O` [MINOCYCLINE], for which, in the assay on Streptococcus pneumoniae [1], the Activity worked out at 24.4%. In the assay with Streptococcus pneumoniae [2], this compound registered an MIC50 of 4 µg/mL (≈ 8.74 µM) and an MIC90 of 8 µg/mL (≈ 17.5 µM). The Activity in the assay on Streptococcus pneumoniae [3] was 38.8%.

For the compound `CC[C@H]1OC(=O)[C@H](C)C(=O)[C@H](C)[C@@H](O[C@@H]2O[C@H](C)C[C@H](N(C)C)[C@H]2O)[C@](C)(OC)C[C@@H](C)C(=O)[C@H](C)[C@H]2N(CCCCn3cnc(-c4cccnc4)c3)C(=O)O[C@]12C` [TELITHROMYCIN], the results for the Activity in the assay with Streptococcus pneumoniae [1] and with Streptococcus pneumoniae [3] were 98.8% and 0.4%, respectively. Moreover, the MIC50 with Streptococcus pneumoniae [2] is at most 0.015 µg/mL. For the same compound, in the assay on Streptococcus pneumoniae [2], the MIC90 was at most 0.015 µg/mL.

As for `CN(C)[C@@H]1C(O)=C(C(N)=O)C(=O)[C@@]2(O)C(O)=C3C(=O)c4c(O)cccc4[C@@](C)(O)[C@H]3C[C@@H]12` [TETRACYCLINE], in the assay with Streptococcus pneumoniae [2], the MIC50 was determined as 32 µg/mL (≈ 72 µM) and the MIC90 was 64 µg/mL (≈ 144 µM). Also, the Activity with Streptococcus pneumoniae [3] was 100%.

For the compound `CO[C@H]1/C=C/O[C@@]2(C)Oc3c(C)c(O)c4c(O)c(c(/C=N/N5CCN(C)CC5)c(O)c4c3C2=O)NC(=O)/C(C)=C\C=C\[C@H](C)[C@H](O)[C@@H](C)[C@@H](O)[C@@H](C)[C@H](OC(C)=O)[C@@H]1C` [RIFAMPIN], the Activity in the assay with Streptococcus pneumoniae [1] is on record as 98.8%. In the assay with Streptococcus pneumoniae [2], the MIC50 is at most 0.03 µg/mL and the MIC90 is at most 0.03 µg/mL. For the same compound, the Activity in the assay on Streptococcus pneumoniae [3] was determined as 0.8%.

For `COc1cc(Cc2cnc(N)nc2N)cc(OC)c1OC` [TRIMETHOPRIM], in the assay with Streptococcus pneumoniae [1], the Activity is listed as 30.2%. Moreover, in the assay with Streptococcus pneumoniae [2], the MIC50 amounted to 2 µg/mL (≈ 6.89 µM) and the MIC90 worked out at 8 µg/mL (≈ 27.6 µM). Besides, the Activity in the assay on Streptococcus pneumoniae [3] is reported as 38.4%.

For the compound `C[C@H]1c2cccc(O)c2C(=O)C2=C(O)[C@]3(O)C(=O)C(C(N)=O)=C(O)[C@@H](N(C)C)[C@@H]3[C@@H](O)[C@@H]21.O` [DOXYCYCLINE], the Activity in the assay with Streptococcus pneumoniae [1] was determined as 19.9%; in the assay on Streptococcus pneumoniae [3], 25.2%. The compound also came in with an MIC50 with Streptococcus pneumoniae [2] of 4 µg/mL. In the assay on Streptococcus pneumoniae [2], this compound came in with an MIC90 of 8 µg/mL.

On to `CO/N=C(\C(=O)N[C@@H]1C(=O)N2C(C(=O)O)=C(COC(C)=O)CS[C@H]12)c1csc(N)n1` [CEFOTAXIME], for which the Activity with Streptococcus pneumoniae [1] is reported as 93.8%. In the assay on Streptococcus pneumoniae [2], this compound registered an MIC50 of 0.015 µg/mL (≈ 0.0329 µM) and an MIC90 of 1 µg/mL (≈ 2.2 µM). The Activity with Streptococcus pneumoniae [3] was found to be 2.1%.

For `CC1(C)S[C@@H]2[C@H](NC(=O)Cc3ccccc3)C(=O)N2[C@H]1C(=O)O` [PENICILLIN G], the Activity with Streptococcus pneumoniae [1] stood at 74%. Moreover, in the assay on Streptococcus pneumoniae [2], the MIC50 was 0.015 µg/mL (≈ 0.0449 µM) and the MIC90 turned out to be 2 µg/mL (≈ 5.98 µM). Also, the Activity in the assay with Streptococcus pneumoniae [3] is reported as 14.9%.

`C[C@@H](O)[C@H]1C(=O)N2C(C(=O)O)=C(S[C@@H]3CN[C@H](C(=O)N(C)C)C3)[C@H](C)[C@H]12` [MEROPENEM]: the Activity in the assay with Streptococcus pneumoniae [1] is listed as 86.8%. Further, in the assay with Streptococcus pneumoniae [2], the MIC50 was at most 0.015 µg/mL and the MIC90 was 0.5 µg/mL (≈ 1.3 µM). Besides, in the assay with Streptococcus pneumoniae [3], the Activity came out at 0.4%.

For the compound `CN[C@H](CC(C)C)C(=O)N[C@H]1C(=O)N[C@@H](CC(N)=O)C(=O)N[C@H]2C(=O)N[C@H]3C(=O)N[C@H](C(=O)N[C@H](C(=O)O)c4cc(O)cc(O)c4-c4cc3ccc4O)[C@H](O)c3ccc(c(Cl)c3)Oc3cc2cc(c3O[C@@H]2O[C@H](CO)[C@@H](O)[C@H](O)[C@H]2O[C@H]2C[C@](C)(N)[C@H](O)[C@H](C)O2)Oc2ccc(cc2Cl)[C@H]1O` [VANCOMYCIN], in the assay with Streptococcus pneumoniae [1], the Activity is listed as 100%. In the assay with Streptococcus pneumoniae [2], this compound gave an MIC50 of 0.25 µg/mL (≈ 0.173 µM) and an MIC90 of 0.5 µg/mL (≈ 0.345 µM).

Consider `CN(C)c1cc(NC(=O)CNC(C)(C)C)c(O)c2c1C[C@H]1C[C@H]3[C@H](N(C)C)C(O)=C(C(N)=O)C(=O)[C@@]3(O)C(O)=C1C2=O` [TIGECYCLINE], for which the Activity in the assay on Streptococcus pneumoniae [1] is 100%. In the assay on Streptococcus pneumoniae [2], this compound had an MIC50 of 0.015 µg/mL (≈ 0.0256 µM) and an MIC90 of 0.03 µg/mL (≈ 0.0512 µM).

`CC[C@H]1OC(=O)[C@H](C)[C@@H](O[C@H]2C[C@@](C)(OC)[C@@H](O)[C@H](C)O2)[C@H](C)[C@@H](O[C@@H]2O[C@H](C)C[C@H](N(C)C)[C@H]2O)[C@](C)(O)C[C@@H](C)C(=O)[C@H](C)[C@@H](O)[C@]1(C)O` [ERYTHROMYCIN]: the Activity in the assay on Streptococcus pneumoniae [1] came to 72.4%; in the assay with Streptococcus pneumoniae [3], 26.4%. The MIC50 in the assay on Streptococcus pneumoniae [2] is at most 0.25 µg/mL. In the assay with Streptococcus pneumoniae [2], this compound came in with an MIC90 above 16 µg/mL.

With `C[C@H]1COc2c(N3CCN(C)CC3)c(F)cc3c(=O)c(C(=O)O)cn1c23.C[C@H]1COc2c(N3CCN(C)CC3)c(F)cc3c(=O)c(C(=O)O)cn1c23.O` [LEVOFLOXACIN], the Activity in the assay with Streptococcus pneumoniae [1] was 98.8%. In the assay on Streptococcus pneumoniae [2], this compound registered an MIC50 of 1 µg/mL and an MIC90 of 1 µg/mL. The Activity in the assay with Streptococcus pneumoniae [3] worked out at 0.4%.
